Test results published in ChEMBL document CHEMBL1641374, “Synthesis of antiproliferative flavones from calycopterin, major flavonoid of Calycopteris floribunda Lamk” (Bioorg Med Chem, 2011).

Legend:
KB [1] = assay: Cytotoxicity against human KB cells at 10^-6 M after 72 hrs by MTS assay; format: functional
Outline: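 KB cells in D-MEM with 10% FCS were seeded at 600 cells/well and dosed 24 h later with flavone at 10^-6 M in DMSO. Controls received DMSO at 1% final. After 72 h, MTS was added for 3 h at 37 °C and A490 read in triplicate. Growth inhibition (%) = (1 − OD treated/OD control)×100.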

KB [2] = assay: Cytotoxicity against human KB cells after 72 hrs by MTS assay; format: functional, cell-based
MIA PaCa-2 = assay: Cytotoxicity against human MIAPaCa2 cells after 72 hrs by MTS assay; format: functional, cell-based; conditions: MIA PaCa-2, 72 h
KB [3] = assay: Induction of cell cycle arrest in human KB cells assessed as accumulation at subG1 phase at 50 nM after 24 hrs by propidium iodide staining-based flow cytometry (reference value: 0.7%); format: functional
HCT-15 = assay: Cytotoxicity against human HCT15 cells after 72 hrs by MTS assay; format: functional, cell-based; conditions: HCT-15, 72 h
SK-OV-3 = assay: Cytotoxicity against human SKOV3 cells after 72 hrs by MTS assay; format: functional, cell-based; conditions: SK-OV-3, 72 h
KB [4] = assay: Induction of cell cycle arrest in human KB cells assessed as accumulation at G2/M phase at 50 nM after 48 hrs by propidium iodide staining-based flow cytometry (reference value: 13.8%); format: functional
KB [5] = assay: Induction of cell cycle arrest in human KB cells assessed as accumulation at G0/G1phase at 50 nM after 48 hrs by propidium iodide staining-based flow cytometry (reference value: 66.6%); format: functional
Ovis aries = species on record: Ovis aries; assay: Inhibition of sheep brain tubulin polymerization after 5 mins
Outline: (§1)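 Sheep brain microtubule proteins were purified by two assembly/disassembly cycles (37 °C/0 °C) in 100 mM MES pH 6.6, 1 mM EGTA, 0.5 mM MgCl2. Polymerization rate was followed by turbidity at 350 nm, with deoxypodophyllotoxin as reference. Compounds were tested at ~2×10^-5 M for % inhibition, with IC50 determined for selected compounds.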

KB [6] = assay: Induction of cell cycle arrest in human KB cells assessed as accumulation at S phase at 50 nM after 48 hrs by propidium iodide staining-based flow cytometry (reference value: 18.4%); format: functional
HepG2 = assay: Cytotoxicity against human HepG2 cells after 72 hrs by MTS assay; format: functional, cell-based; conditions: HepG2, 72 h
KB [7] = assay: Induction of cell cycle arrest in human KB cells assessed as accumulation at G2/M phase at 50 nM after 24 hrs by propidium iodide staining-based flow cytometry (reference value: 19.6%); format: functional
[8] = Cytotoxicity against human MCF7/R cells after 72 hrs by MTS assay; format: functional, cell-based; conditions: MCF7R
HL-60 [9] = assay: Induction of apoptosis in human HL60 cells assessed as late apoptosis cells at 50 nM after24 hrs by annexin-V-PE/7-AAD staining (reference value: 0.2%); format: functional
K562 = assay: Cytotoxicity against human K562 cells after 72 hrs by MTS assay; format: functional, cell-based; conditions: K562, 72 h
[10] = Inhibition of sheep brain tubulin polymerization at 2x10'-5 M after 5 mins; parameters: species or system Ovis aries; outline: as §1
HL-60 [11] = assay: Cytotoxicity against human HL60 cells after 72 hrs by MTS assay; format: functional, cell-based; conditions: HL-60, 72 h
HL-60 [12] = assay: Induction of apoptosis in human HL60 cells assessed as late apoptosis cells at 50 nM after 48 hrs by annexin-V-PE/7-AAD staining (reference value: 0.1%); format: functional
A549 = assay: Cytotoxicity against human A549 cells after 72 hrs by MTS assay; format: functional, cell-based; conditions: A549, 72 h
OVCAR-8 = assay: Cytotoxicity against human OVCAR8 cells after 72 hrs by MTS assay; format: functional, cell-based; conditions: OVCAR-8, 72 h
KB [13] = assay: Induction of cell cycle arrest in human KB cells assessed as accumulation at G0/G1phase at 50 nM after 24 hrs by propidium iodide staining-based flow cytometry (reference value: 72.9%); format: functional
PC-3 = assay: Cytotoxicity against human PC3 cells after 72 hrs by MTS assay; format: functional, cell-based; conditions: PC-3, 72 h
HL-60 [14] = assay: Induction of apoptosis in human HL60 cells assessed as early apoptosis cells at 50 nM after24 hrs by annexin-V-PE/7-AAD staining (reference value: 2.6%); format: functional
KB [15] = assay: Induction of cell cycle arrest in human KB cells assessed as accumulation at S phase at 50 nM after 24 hrs by propidium iodide staining-based flow cytometry (reference value: 6.9%); format: functional
HT-29 = assay: Cytotoxicity against human HT-29 cells after 72 hrs by MTS assay; format: functional, cell-based; conditions: HT-29, 72 h
KB [16] = assay: Induction of cell cycle arrest in human KB cells assessed as accumulation at subG1 phase at 50 nM after 48 hrs by propidium iodide staining-based flow cytometry (reference value: 1.2%); format: functional
HL-60 [17] = assay: Induction of apoptosis in human HL60 cells assessed as induction of caspase 3/7 activation at 100 nM relative to control; format: functional
Outline: (§2)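 HL60 cells (20,000/well) were treated 24 and 48 h with compounds in DMSO. Vehicle and doxorubicine served as controls. Fluorescence (ex 360/em 465 nm) was followed over 3 h.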

SF-268 = assay: Cytotoxicity against human SF268 cells after 72 hrs by MTS assay; format: functional, cell-based; conditions: SF-268, 72 h
HCT-116 = assay: Cytotoxicity against human HCT116 cells after 72 hrs by MTS assay; format: functional, cell-based; conditions: HCT-116, 72 h
HL-60 [18] = assay: Induction of apoptosis in human HL60 cells assessed as viable cells at 50 nM after 48 hrs by annexin-V-PE/7-AAD staining (reference value: 97.4%); format: functional; conditions: HL-60, 48 h, read-out: Activity
[19] = Cytotoxicity against human HL60R cells after 72 hrs by MTS assay; format: functional, cell-based; conditions: HL-60, 72 h
HL-60 [20] = assay: Induction of apoptosis in human HL60 cells assessed as viable cells at 50 nM after24 hrs by annexin-V-PE/7-AAD staining (reference value: 97.2%); format: functional; conditions: read-out: Activity
HL-60 [21] = assay: Induction of apoptosis in human HL60 cells assessed as induction of caspase 3/7 activation at 100 uM relative to control; format: functional; outline: as §2
HL-60 [22] = assay: Induction of apoptosis in human HL60 cells assessed as viable cells at 200 nM after 48 hrs by annexin-V-PE/7-AAD staining (reference value: 97.4%); format: functional; conditions: HL-60, 48 h, read-out: Activity
HL-60 [23] = assay: Induction of apoptosis in human HL60 cells assessed as early apoptosis cells at 200 nM after24 hrs by annexin-V-PE/7-AAD staining (reference value: 2.6%); format: functional
HL-60 [24] = assay: Induction of apoptosis in human HL60 cells assessed as early apoptosis cells at 200 nM after 48 hrs by annexin-V-PE/7-AAD staining (reference value: 2.5%); format: functional
HL-60 [25] = assay: Induction of apoptosis in human HL60 cells assessed as viable cells at 200 nM after24 hrs by annexin-V-PE/7-AAD staining (reference value: 97.2%); format: functional; conditions: read-out: Activity
HL-60 [26] = assay: Induction of apoptosis in human HL60 cells assessed as late apoptosis cells at 200 nM after 48 hrs by annexin-V-PE/7-AAD staining (reference value: 0.1%); format: functional
HL-60 [27] = assay: Induction of apoptosis in human HL60 cells assessed as late apoptosis cells at 200 nM after24 hrs by annexin-V-PE/7-AAD staining (reference value: 0.2%); format: functional
HL-60 [28] = assay: Induction of apoptosis in human HL60 cells assessed as early apoptosis cells at 50 nM after 48 hrs by annexin-V-PE/7-AAD staining (reference value: 2.5%); format: functional

COc1ccc(-c2oc3c(OC)c(OC)c(O)c(O)c3c(=O)c2OC)cc1N
Activity (KB [1]): 38%
IC50 (KB [2]): 10000 nM

COc1ccc(-c2oc3c(OC)c(OC)c(OC)c(O)c3c(=O)c2OC)cc1CO
Activity (KB [1]): <=13%

COc1ccc(-c2oc3c(OC)c(OC)c(OC)c(O)c3c(=O)c2OC)cc1O
IC50 (MIA PaCa-2): 12 nM
Activity (KB [3]): 14.9%
IC50 (HCT-15): 14 nM
IC50 (SK-OV-3): 22 nM
Activity (KB [4]): 11.8%
Activity (KB [1]): 96%
Activity (KB [5]): 27.4%
inhibition (Ovis aries): 3%
Activity (KB [6]): 38.6%
IC50 (HepG2): 174 nM
Activity (KB [7]): 45.3%
IC50 [8]: 17 nM
Activity (HL-60 [9]): 0.8%
IC50 (K562): 7 nM
IC50 [10]: 8900 nM
IC50 (HL-60 [11]): 36 nM
Activity (HL-60 [12]): 7.2%
IC50 (A549): 58 nM
IC50 (OVCAR-8): 40 nM
Activity (KB [13]): 21.3%
IC50 (PC-3): > 1000 nM
Activity (HL-60 [14]): 26.7%
Activity (KB [15]): 18.5%
IC50 (HT-29): 3140 nM
Activity (KB [16]): 22.2%
fold change (FC) (HL-60 [17]): 5.7
IC50 (SF-268): 186 nM
IC50 (HCT-116): 23 nM
viability at 0.05 µM (HL-60 [18]): 30.8%
IC50 [19]: 5 nM
viability at 0.05 µM (HL-60 [20]): 72.4%

COc1ccc(-c2oc3c(OC)c(OC)c(OC)c(O)c3c(=O)c2OC)cc1I
Activity (KB [1]): <=13%

COc1c(OC)c(O)c2c(=O)c(OC)c(-c3ccc(O)c(C=O)c3)oc2c1OC
Activity (KB [1]): <=13%

COc1ccc(-c2oc3c(OC)c(OC)c(OC)c(O)c3c(=O)c2OC)cc1 [5-HYDROXYAURANETIN]
Activity (KB [1]): 73%
inhibition (Ovis aries): 2%
IC50 (KB [2]): 720 nM
fold change (FC) (HL-60 [21]): 4.5

COc1ccc(-c2oc3c(OC)c(OC)c(OC)c(N)c3c(=O)c2OC)cc1N
Activity (KB [1]): 78%
IC50 [10]: 24000 nM
IC50 (KB [2]): 128 nM
fold change (FC) (HL-60 [21]): 3.6

COc1ccc(-c2oc3c(O)c(OC)c(OC)c(O)c3c(=O)c2OC)cc1N
Activity (KB [1]): 34%
IC50 (KB [2]): > 10000 nM

COc1ccc(-c2oc3c(OC)c(OC)c(OC)cc3c(=O)c2OC)cc1N
Activity (KB [1]): 84%
IC50 [10]: 12000 nM
IC50 (KB [2]): 78 nM
fold change (FC) (HL-60 [21]): 3.1

COc1cccc2c1C(=O)c1c(O)c3c(c(O)c1C2=O)C[C@@](O)(C(=O)CO)C[C@@H]3O[C@H]1C[C@H](N)[C@H](O)[C@H](C)O1 [DOXORUBICIN]
viability at 0.2 µM (HL-60 [22]): 5.2%
Activity (HL-60 [23]): 45.9%
Activity (HL-60 [24]): 89.2%
viability at 0.2 µM (HL-60 [25]): 52.8%
Activity (HL-60 [26]): 5.6%
Activity (HL-60 [27]): 1.2%

COc1ccc(-c2oc3c(OC)c(OC)c(OC)c(O)c3c(=O)c2OC)cc1N
IC50 (MIA PaCa-2): 33 nM
Activity (KB [3]): 7.3%
IC50 (HCT-15): 12 nM
IC50 (SK-OV-3): 37 nM
Activity (KB [4]): 14%
Activity (KB [1]): 96%
Activity (KB [5]): 38.5%
Activity (KB [6]): 32%
IC50 (HepG2): 81 nM
Activity (KB [7]): 34.5%
IC50 [8]: 34 nM
Activity (HL-60 [9]): 2.1%
IC50 (K562): 9 nM
IC50 [10]: 13000 nM
IC50 (HL-60 [11]): 36 nM
Activity (HL-60 [12]): 2.2%
IC50 (A549): 32 nM
IC50 (OVCAR-8): 105 nM
Activity (KB [13]): 39.3%
IC50 (PC-3): > 1000 nM
Activity (HL-60 [14]): 20.7%
Activity (KB [15]): 19.2%
IC50 (HT-29): 50 nM
Activity (KB [16]): 15.5%
fold change (FC) (HL-60 [17]): 3.2
IC50 (SF-268): 400 nM
IC50 (KB [2]): 25 nM
IC50 (HCT-116): 25 nM
Activity (HL-60 [28]): 37.6%
viability at 0.05 µM (HL-60 [18]): 60.1%
IC50 [19]: 14 nM
viability at 0.05 µM (HL-60 [20]): 77.1%
